54 sequences from the array DNA melting data of Ke et al. (doi:10.1101/2024.01.08.574731) can be followed below.

Data set [1] is described as follows: folding enthalpy; higher = less favourable; fluorescence melt of hairpins on a sequencing array, two-state fit. The conditions noted are these: sodium 0.088 M. The method in brief:
(§1)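 Folding enthalpy and melting temperature come from bootstrapped two-state fits to Cy3 fluorescence of library hairpins carrying annealed Cy3 and quencher oligos on a sequenced MiSeq flow cell. Imaging was done in 50 mM Na-HEPES pH 8.0, 25 mM NaCl, stepping by 2.5 °C up to 60 °C, and signals were normalised to pre-quench Cy3 and to control constructs. Results of four replicates were combined by inverse variance, and fitted temperatures were raised by 9.35 °C to match UV melts.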

A short description of data set [2]: melting temperature; fluorescence melt of hairpins on a sequencing array, two-state fit, raised by 9.35 °C to match UV melts. The note with it: sodium 0.088 M. The method in brief:
as §1

GGGAACACGAAAGTGCCC (((..(((....)))))): the folding enthalpy in data set [1] was -19.8 kcal/mol. For the same sequence, the Tm in data set [2] was 45 °C.

On to GGGAACCGAAAGGTACCC (((.(((....))).))), for which the folding enthalpy in data set [1] was -34.5 kcal/mol. Also, the Tm in data set [2] worked out at 58.6 °C.

On to GGGAACGAAAGTTCACCC ((((((....)))..))), for which, in data set [1], the folding enthalpy was -20.7 kcal/mol. Moreover, the Tm in data set [2] is 51.6 °C.

With GGGAACGAAAGTTCTCCC ((((((....)))..))), the folding enthalpy in data set [1] is -14.7 kcal/mol. Moreover, the Tm in data set [2] was found to be 45 °C.

On to GGGAACGGAAACGTCCCC (((.(((....))).))), for which, in data set [1], the folding enthalpy was -30.7 kcal/mol. Besides, the Tm in data set [2] is 50.2 °C.

Take GGGAAGCCGAAAGGCCCC (((..(((....)))))): the folding enthalpy in data set [1] was -16.3 kcal/mol. The Tm in data set [2] came to 50.6 °C.

Regarding GGGAAGGCGAAAGCCCCC (((..(((....)))))), the folding enthalpy in data set [1] is -14 kcal/mol. Moreover, the Tm in data set [2] stood at 48.1 °C.

As for GGGAATGGAAACATTTCC ((.((((....)))).)), the folding enthalpy in data set [1] was -32 kcal/mol. Besides, in data set [2], the Tm was found to be 45.1 °C.

In the case of GGGACCCGAAAGGGCCC (((.(((....)))))), the folding enthalpy in data set [1] is -19 kcal/mol. Also, the Tm in data set [2] turned out to be 66 °C.

GGGACCGAAAGGTACCCC ((((((....)))..))): the folding enthalpy in data set [1] is -12.5 kcal/mol. The Tm in data set [2] turned out to be 61.3 °C.

Turning to GGGACCGAAAGGTAGCCC ((((((....)))..))), in data set [1], the folding enthalpy was -16 kcal/mol. For the same sequence, the Tm in data set [2] was found to be 43.2 °C.

GGGACCGAAAGGTGCCCC ((((((....)))..))): the folding enthalpy in data set [1] is -13.5 kcal/mol. Moreover, the Tm in data set [2] turned out to be 57.6 °C.

Take GGGACCGAAAGGTGTCCC ((((((....)))..))): the folding enthalpy in data set [1] was -23.4 kcal/mol. Besides, the Tm in data set [2] was determined as 51.3 °C.

Regarding GGGACCGGAAACAGTCCC (((((.(....).))))), the folding enthalpy in data set [1] was -34.5 kcal/mol. Moreover, in data set [2], the Tm worked out at 49.4 °C.

With GGGACGACGAAAGTCCCC (((..(((....)))))), the folding enthalpy in data set [1] is -15.2 kcal/mol. For the same sequence, the Tm in data set [2] came to 49.2 °C.

With GGGACTCGAAAGAGACCC (((.(((....))).))), the folding enthalpy in data set [1] was -39.2 kcal/mol. Further, the Tm in data set [2] turned out to be 59.5 °C.

In the case of GGGAGAGCGAAAGCTCCC (((..(((....)))))), the folding enthalpy in data set [1] is -15.8 kcal/mol. Also, the Tm in data set [2] was 53.7 °C.

Consider GGGAGATCGAAAGATCCC (((..(((....)))))), for which the folding enthalpy in data set [1] is -14.5 kcal/mol. The Tm in data set [2] is 49.8 °C.

As for GGGAGCGAAAGCTACCC ((((((....))).))), the folding enthalpy in data set [1] is -15.7 kcal/mol. Further, the Tm in data set [2] worked out at 62.8 °C.

For the sequence GGGAGCGAAAGCTGGCCC ((((((....)))..))), the folding enthalpy in data set [1] was -14 kcal/mol. Further, the Tm in data set [2] worked out at 39.8 °C.

Turning to GGGAGCGGAAACGTTCCC ((((.((....)).)))), in data set [1], the folding enthalpy was -48.9 kcal/mol. In addition, the Tm in data set [2] turned out to be 55.5 °C.

GGGAGTGAAAACTCCC ((((((....)))))): the folding enthalpy in data set [1] was -34.1 kcal/mol. Also, the Tm in data set [2] came out at 65.2 °C.

As for GGGAGTGGAAACACTCTC (.(((((....))))).), the folding enthalpy in data set [1] is -25.1 kcal/mol. In data set [2], the Tm was 51.7 °C.

On to GGGATAGGAAACTATTCC ((.((((....)))).)), for which the folding enthalpy in data set [1] was -34.3 kcal/mol. The Tm in data set [2] turned out to be 40.7 °C.

As for GGGATCCCGAAAGGGCCC (((..(((....)))))), the folding enthalpy in data set [1] was -16.4 kcal/mol. For the same sequence, in data set [2], the Tm was 45 °C.

Regarding GGGATCGAAAGATACCC ((((((....))).))), the folding enthalpy in data set [1] is -21.2 kcal/mol. The Tm in data set [2] was 51.6 °C.

In the case of GGGATCGAAAGATATCCC ((((((....)))..))), the folding enthalpy in data set [1] was -25 kcal/mol. In addition, in data set [2], the Tm worked out at 39.8 °C.

For GGGATCGAAAGATTCCCC ((((((....)))..))), in data set [1], the folding enthalpy is -18.8 kcal/mol. Besides, the Tm in data set [2] was found to be 49.3 °C.

For GGGATCGGAAACGATCTC (.(((((....))))).), in data set [1], the folding enthalpy is -31.9 kcal/mol. In addition, in data set [2], the Tm amounted to 54.2 °C.

As to GGGATCTCGAAAGAGCCC (((..(((....)))))), the folding enthalpy in data set [1] is -27.9 kcal/mol. Besides, the Tm in data set [2] came to 51.2 °C.

As for GGGATGCGAAAGCAACCC (((.(((....))).))), in data set [1], the folding enthalpy is -24.4 kcal/mol. Also, the Tm in data set [2] was 63.6 °C.

In the case of GGGATGGAAACATCCC ((((((....)))))), the folding enthalpy in data set [1] is -41.4 kcal/mol. Also, the Tm in data set [2] was found to be 60.7 °C.

Regarding GGGATGGGAAACCACCCC (((.(((....))).))), the folding enthalpy in data set [1] is -32 kcal/mol. In addition, the Tm in data set [2] stood at 47.3 °C.

Turning to GGGATTACGAAAGTACCC (((..(((....)))))), in data set [1], the folding enthalpy was -17.1 kcal/mol. Also, the Tm in data set [2] is 34.1 °C.

As to GGGCAACGAAAGTTACCC (((.(((....))).))), the folding enthalpy in data set [1] is -38.9 kcal/mol. Besides, in data set [2], the Tm came to 52.2 °C.

Take GGGCAACGAAAGTTCCC (((.(((....)))))): the folding enthalpy in data set [1] was -22.1 kcal/mol. Also, the Tm in data set [2] was determined as 47.4 °C.

For the sequence GGGCAAGGAAACTTGTCC ((.((((....)))).)), the folding enthalpy in data set [1] was -40.7 kcal/mol. Further, in data set [2], the Tm stood at 52.3 °C.

Regarding GGGCACCGAAAGGTCCCC (((.(((....))).))), the folding enthalpy in data set [1] is -17.8 kcal/mol. In data set [2], the Tm was 54.7 °C.

GGGCACGAAAGTGATCCC ((((((....)))..))): in data set [1], the folding enthalpy is -19.4 kcal/mol. Moreover, the Tm in data set [2] was 50.3 °C.

Turning to GGGCACGAAAGTGTACCC ((((((....)))..))), in data set [1], the folding enthalpy is -18.4 kcal/mol. The Tm in data set [2] turned out to be 50.3 °C.

As for GGGCACTCGAAAGAGCCC (((..(((....)))))), the folding enthalpy in data set [1] was -31.1 kcal/mol. Further, the Tm in data set [2] was determined as 50.9 °C.

GGGCAGACGAAAGTCCCC (((..(((....)))))): in data set [1], the folding enthalpy was -16.8 kcal/mol. In data set [2], the Tm was found to be 42.9 °C.

Consider GGGCATGGAAACATGTCC ((.((((....)))).)), for which, in data set [1], the folding enthalpy was -43.4 kcal/mol. Moreover, the Tm in data set [2] was 54.3 °C.

Turning to GGGCCACCGAAAGGTCCC (((..(((....)))))), in data set [1], the folding enthalpy is -17.8 kcal/mol. Further, the Tm in data set [2] turned out to be 41.3 °C.

Turning to GGGCCACGAAAGTGCCCC (((.(((....))).))), in data set [1], the folding enthalpy is -17.3 kcal/mol. Also, in data set [2], the Tm came out at 59.3 °C.

Turning to GGGCCAGGAAACCGGCCC (((((.(....).))))), the folding enthalpy in data set [1] was -33.2 kcal/mol. For the same sequence, in data set [2], the Tm turned out to be 64 °C.

On to GGGCCAGGAAACTGACCC (((.(((....))).))), for which the folding enthalpy in data set [1] was -40 kcal/mol. Moreover, the Tm in data set [2] stood at 50.4 °C.

Turning to GGGCCCCGAAAGGGACCC (((.(((....))).))), the folding enthalpy in data set [1] was -26 kcal/mol. Also, the Tm in data set [2] amounted to 69 °C.

For GGGCCCGAAAGGGCGCCC ((((((....)))..))), in data set [1], the folding enthalpy is -9.86 kcal/mol. Besides, the Tm in data set [2] came out at 58.2 °C.

GGGCCCGAAAGGGGACCC ((((((....)))..))): in data set [1], the folding enthalpy is -14.4 kcal/mol. Besides, the Tm in data set [2] came to 65.1 °C.

With GGGCCCGAAAGGGTGCCC ((((((....)))..))), the folding enthalpy in data set [1] was -15.7 kcal/mol. Besides, the Tm in data set [2] worked out at 60.2 °C.

Regarding GGGCCTCGAAAGAGACCC (((.(((....))).))), the folding enthalpy in data set [1] is -43 kcal/mol. Besides, the Tm in data set [2] was 56 °C.

Turning to GGGCCTGCGAAAGCACCC (((..(((....)))))), the folding enthalpy in data set [1] was -9.63 kcal/mol. Besides, the Tm in data set [2] was 50.5 °C.

For the sequence GGGCCTGGAAACGGGCCC (((((.(....).))))), the folding enthalpy in data set [1] is -38.7 kcal/mol. In addition, the Tm in data set [2] was 68.9 °C.
